In the library only some 3.8% were active in any assay of this set; here they are far more common.
OX1R antag-1: human HCRTR1 antagonism; inhibition, % at 5 µM; 330,000 compounds, 0.43% hits; CHO/OX1R cells, Fluo-8 calcium fluorescence, orexin A;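 active = inhibition above its plate's threshold, mean inhibition of all tested compounds on the plate plus 3 SD, cut at about 37% in these data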
GPR7 antagonist: antagonists of human GPR7 (neuropeptides B/W receptor 1) | P48145 | GPR7-expressing cells, fluorescence antagonist assay | AID 1861 | 290,000 compounds, 1.1% hits | inhibition, % at 4.4 µM; in the data active = inhibition above about 16%, passing the limit was not always enough;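 also: cells stimulated with the agonist NPW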
Target sequence (P48145 whole entry, looked up): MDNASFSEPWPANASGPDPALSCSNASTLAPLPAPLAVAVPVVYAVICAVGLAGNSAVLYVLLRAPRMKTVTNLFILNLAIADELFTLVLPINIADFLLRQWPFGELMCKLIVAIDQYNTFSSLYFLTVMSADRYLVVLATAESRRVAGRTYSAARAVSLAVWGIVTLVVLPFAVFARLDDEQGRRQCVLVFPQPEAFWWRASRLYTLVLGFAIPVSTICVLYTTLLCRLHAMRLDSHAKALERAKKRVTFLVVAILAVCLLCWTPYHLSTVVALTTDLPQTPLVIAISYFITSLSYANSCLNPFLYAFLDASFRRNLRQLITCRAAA
MPTP inh: blocks calcium-induced mitochondrial swelling. AID 602449. isolated mouse mitochondria, Ca2+ swelling absorbance, 30 min. 360,000 compounds, 1.4% hits. inhibition, % at 10 µM;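 active = inhibition of 50% or more, scaled per plate between neutral and stimulator controls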
OX1R antag-2: blocks the human orexin 1 receptor. O43613. OX1R-expressing cells, FRET antagonist read-out. inhibition, % at 6.6 µM. 330,000 compounds, 1.8% hits. AID 485270; in the data active = inhibition mostly above about 38%, no sharp cut-off; inactive = mostly below about 40%
CHO parental Ca: counter-screen: ATP calcium response change in parental CHO cells. 330,000 compounds, 0.63% hits. parental CHO-K1, ATP-induced calcium, Fluo-8 fluorescence. AID 463079. inhibition, % at 5.6 µM;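 active = inhibition above that plate's mean sample inhibition plus 3 SD, cut at about 26% in these data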
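Test system: parental CHO cells; detection: calcium-sensitive Fluo-8 fluorescence; evaluation: percent inhibition of calcium signal; also added: ATP as calcium-mobilizing challenge; repeats: one well per compound; control set: ATP-challenged DMSO wells low, unchallenged DMSO wells high; compound: single nominal dose of 5.6 µM per compound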
Rh123 counter: membrane potential counter-screen of mitochondrial pore inhibitors | shares compounds with MPTP inh | isolated mitochondria, Rhodamine 123 fluorescence | inhibition, % at 10 µM | 5,000 compounds, 78% hits | AID 624504; in the data active = inhibition above about 22%
MPTP swell DR: MPTP inhibition, dose response swelling confirmation. shares compounds with MPTP inh. 780 compounds, 58% hits. isolated mitochondria swelling, absorbance. IC50, µM; in the data active = IC50 below about 20 µM
MPTP counter DR: counter-screen for mitochondrial permeability transition pore inhibitors, dose response; shares compounds with MPTP inh; isolated mitochondria counterscreen, fluorescence read-out; IC50, µM; 780 compounds, 49% hits; AID 651564; in the data active = IC50 below about 80 µM
Of the large screens only hits and unclear results are named; the others gave an inactive call (follow-up assays come after a bar, where shown).

CC(C)CCN1C(Nc2ccccc2)=NC[C@@H]1CC(C)C	none
CCOC(=O)N1CCC(Nc2c(Nc3cccc(CC)c3)c(=O)c2=O)CC1	MPTP inh 89 | Rh123 counter 72
CN1CCC2(CC1)Nc1nc(SCc3ccc(Cl)cc3)nn1C1=C2CN(C)CC1	MPTP inh 63 | Rh123 counter inactive | MPTP swell DR 9.7 | MPTP counter DR inactive
Cc1[nH]n(-c2ccccc2)c(=O)c1C(c1ccc(O)c([N+](=O)[O-])c1)c1c(C)[nH]n(-c2ccccc2)c1=O	MPTP inh 91 | Rh123 counter 74
Cc1nn(-c2ccccc2)c(C)c1/C=N/NC(=O)c1cc(-c2cccc3ccccc23)n[nH]1	none
O=C(Nc1ccc(N2CCN(C(=O)c3ccccc3)CC2)c(Cl)c1)c1ccco1	none
CC(=O)c1c(C)[nH]c(C(=O)OCC(=O)Nc2cc(Cl)ccc2[N+](=O)[O-])c1C	MPTP inh 94, OX1R antag-2 48, CHO parental Ca 27 | Rh123 counter 82
C/C(=N\NC(=O)c1cc2ccccc2cc1O)c1ccccn1	none
COc1ccc(S(=O)(=O)NCc2ccc(C(=O)N3CCc4ccccc4C3)cc2)cc1	none
CCOC(=O)c1c(C)oc2ccc(O)c(CN(C)C)c12	none
CC(C)(C)C1(C)OC(=O)C(=Cc2ccc(OCC(=O)Nc3ccccc3)cc2)C(=O)O1 (configuration not stated)	MPTP inh 67 | Rh123 counter inactive
O=C(NC(=S)Nc1cc(-c2nc3ccccc3[nH]2)ccc1Cl)c1ccc2c(c1)OCO2	MPTP inh 57.3 | Rh123 counter 38.6
O=C(CSc1ccc(F)cc1)Nc1ccccc1Br	none
O=C(Nc1ccc(Cl)c(Cl)c1)Nc1nnc(-c2ccncc2)s1	MPTP inh 102 | Rh123 counter 87
Cc1ccc(NCC(=O)Nc2ccc(Br)cc2)cc1F	MPTP inh 60 | Rh123 counter 70
Cc1cc(/C(N)=N/OC(=O)Nc2ccc(Cl)cc2)no1	MPTP inh 57.2 | Rh123 counter 82.2
Cc1cc(C(=O)COC(=O)c2ccc(N)c([N+](=O)[O-])c2)c(C)n1Cc1ccc2c(c1)OCO2	none
CCOc1ccc(NC(=S)Nc2cccnc2)cc1	none
S=C(Nc1ccc(Oc2ccccc2)cc1)Nc1cccnc1	MPTP inh 71 | Rh123 counter 86
Cc1nonc1C(=O)N/N=C/c1ccncc1	none
CN(C(=O)c1cccc(NC(=O)Cc2cccc(NC(=O)C3CCN(C(=O)C4CCCC4)CC3)c2)c1)C1CC1	none (no result: OX1R antag-1, GPR7 antagonist, OX1R antag-2, CHO parental Ca)
Oc1ccc(Cl)cc1C1=NNC(c2ccc(Cl)cc2)C1 (configuration not stated)	none
O=NN(CC(=O)NNc1ccccc1)CC(=O)NNc1ccccc1	none (no result: OX1R antag-1, GPR7 antagonist, OX1R antag-2, CHO parental Ca)
NS(=O)(=O)c1ccc(NC(=S)Nc2cc(Cl)c(Cl)cc2Cl)cc1	MPTP inh 88 | Rh123 counter 92
CCONc1ncnc2nonc12	none
Cn1cc(C(=O)Nc2ccc(C#N)cc2)c2ccccc2c1=O	none
Cc1ccc2c(c1)nnn2C1CCN(S(=O)(=O)c2ccc(C(=O)N3C(C)CCCC3C)cc2)CC1 (configuration not stated)	OX1R antag-1 59.1, MPTP inh 98.3, CHO parental Ca 55.8 | Rh123 counter 86.8
Cc1c(CC(Cl)(Cl)Cl)c2c(n1O)CC(C)(C)CC2=O	MPTP inh 72 | Rh123 counter 47
CC[C@@H](NCCCn1ccc(NC(=O)OCc2ccccc2)nc1=O)c1ccccc1	none (no result: OX1R antag-1, GPR7 antagonist, OX1R antag-2, CHO parental Ca)
Clc1ccc(CONc2ncnc3nonc23)c(Cl)c1	MPTP inh 56 | Rh123 counter 96
COc1ccc(CCNc2cn[nH]c(=O)c2Cl)cc1OC	none
CCc1ccc(OCC(=O)NC(NC(=S)Nc2ccccc2)C(Cl)(Cl)Cl)cc1 (configuration not stated)	MPTP inh 80 | Rh123 counter 88
O=C(Nc1cccc(Cl)c1)Nc1csc([N+](=O)[O-])c1	MPTP inh 72, OX1R antag-2 50, CHO parental Ca 62 | Rh123 counter 69
C/C(=N\NC(=O)c1ccccc1O)C1C(=O)c2ccccc2C1=O	MPTP inh 64, OX1R antag-2 61 | Rh123 counter 70
COCCC1CCCCN1C(=O)c1cc(COc2ccc(-n3cncn3)cc2)on1 (configuration not stated)	MPTP inh 92.5, CHO parental Ca 53.0 | Rh123 counter 100.2
O=C(Nc1cccc(Cl)c1)Nc1sccc1-c1nc2ccccc2s1	MPTP inh 78 | Rh123 counter 69
COc1ccc(Cl)cc1NC(=O)C(OC)c1ccccc1 (configuration not stated)	none
Cc1ccc(NC(=S)NC(NC(=O)c2ccccc2C)C(Cl)(Cl)Cl)c(C)c1 (configuration not stated)	MPTP inh 93 | Rh123 counter 82
O=C(Nc1ccncc1)Nc1cccc(Cl)c1	MPTP inh 57 | Rh123 counter 95
CC(C)c1ccc(NC(=O)NCc2ccc(F)cc2)cc1	MPTP inh 60.9 | Rh123 counter 86.1
COC(=O)[C@@]12C[C@@H](CC(=O)NCCc3ccccc3OC)C(=O)N(Cc3ccco3)C1=CCC(C)(C)C2	none (no result: OX1R antag-1, GPR7 antagonist, OX1R antag-2, CHO parental Ca)
COc1cccc(CNC(=O)CCC2CCCN(C(=O)C3CCOCC3)C2)c1 (configuration not stated)	none
CCc1ccc(NC(=O)CSc2nc3ncc(Br)cc3[nH]2)cc1	MPTP inh 53.8 | Rh123 counter 87.6
O=C(Nc1ccc(Cl)cc1)Nc1nnc(CSCc2ccc(Cl)cc2)s1	MPTP inh 83.9 | Rh123 counter 50.4
CCCNC(=O)C1(C)CCN(C(=O)c2ccc3c(c2)CCO3)C1 (configuration not stated)	none (no result: OX1R antag-1, GPR7 antagonist, OX1R antag-2, CHO parental Ca)
O=C(CNc1cc(S(=O)(=O)N2CCOCC2)ccc1NCC1CCCO1)Nc1ccc(F)c(F)c1 (configuration not stated)	none
Cc1ccc(CNC(=O)CN(C)S(=O)(=O)c2ccc3c(c2)n(C)c(=O)c(=O)n3C)cc1	none
Fc1ccc(C2c3cccn3CCN2C(=S)Nc2cccc(Br)c2)cc1 (configuration not stated)	MPTP inh 90 | Rh123 counter 66
Cc1sc2ncnc(N3CCC(C(=O)N(C)CC(=O)Nc4ccc(Cl)c(C(F)(F)F)c4)CC3)c2c1C	none (no result: GPR7 antagonist)
COc1cccc(CNC(=O)[C@@H]2CCCN2C(=O)[C@H]2CCCCN2)c1	none (no result: OX1R antag-1, GPR7 antagonist, OX1R antag-2, CHO parental Ca)
COc1ccccc1NC(=O)c1sc(Cl)nc1C	none
CN1CCCC(C)(C(=O)Nc2ccc3scnc3c2)C1 (configuration not stated)	none (no result: OX1R antag-1, GPR7 antagonist, OX1R antag-2, CHO parental Ca)
COc1ccccc1Nc1nc(NCCO)nc(N)c1[N+](=O)[O-]	none

Source: PubChem BioAssay (several laboratories)
